PubChem BioAssay AID775 (SRMLSC, 2007)
Out of some 130,000 compounds screened, about 900 (0.69%) were called active.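 How the source made its calls: active means inhibition above a set limit, placed 3 SD over the median of all compounds (cut at about 26% in these data); inactive means the rest.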 Only a selection was taken, and actives are over-represented in it overall.

Assay: rescue of nicotinamide-shortened yeast lifespan – S. cerevisiae, OD615, primary screen (AID 775);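 further: 0% = nicotinamide-treated wells and 100% = cells grown without nicotinamide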
Settings: S. cerevisiae growth with nicotinamide, at 10 µM, active compounds read high, deaD strain in restrictive glucose medium
In short: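 Measured by: optical density (absorbance) at 615 nm; System: modified budding yeast, DeaD strain; Medium: restrictive CSMM-D dextrose medium; Timing: 4 h preincubation then 48 h treatment at 30 °C.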
With `CC(=NC1CCN(Cc2ccccc2)CC1)c1c(O)n(C)c(=O)n(C)c1=O` the inhibition of the nicotinamide effect was -9.29% (inactive). For `CN(C)CC1CCCCC1OC(=O)c1ccc(Cl)c(Cl)c1` (stereo not given), the inhibition of the nicotinamide effect was 2.28% (inactive). For `COc1cc(C(c2c(O)c3ccccc3oc2=O)c2c(C)n(C)n(-c3ccccc3)c2=O)ccc1O` (stereo not given), the inhibition of the nicotinamide effect was 0.56% (inactive). For `Cc1ccc(-n2c(C)cc(/C=C3\C(=O)NC(=O)N(C)C3=O)c2C)cc1C`, the inhibition of the nicotinamide effect was 4.25% (inactive). In the case of `O=C1NC(=O)N(c2ccc(F)cc2)C(=O)/C1=C/c1ccc2c(c1)CCCN2Cc1ccccc1`, the inhibition of the nicotinamide effect is reported as -3.32% (inactive). In the case of `CC(=C1C(=O)c2ccccc2C1=O)N1CCN(CCN=Cc2c(O)n(C)c(=O)n(C)c2=O)CC1`, the inhibition of the nicotinamide effect is reported as 26.9% (active). In the case of `CCCCCn1c(=O)c(C(=O)Nc2c(C)n(C)n(-c3ccccc3)c2=O)c(O)c2ccccc21`, the inhibition of the nicotinamide effect is reported as 0.87% (inactive). For `CNC(=S)N/N=C1\C2CN3CCN(C2)CC1(c1ccccc1)C3`, the inhibition of the nicotinamide effect was 6.05% (inactive). With `CC(C(=O)Nc1ccc(Cl)cc1Cl)N1CC=C(c2ccccc2)CC1` (stereo not given) the inhibition of the nicotinamide effect was -1.28% (inactive). In the case of `COc1ccc(C(=O)C2CN(C)CC2C(=O)c2ccc(OC)cc2)cc1` (stereo not given), the inhibition of the nicotinamide effect is reported as -7.58% (inactive). For `O=C(CCNS(=O)(=O)c1ccccc1)Nc1ccc(Cl)cc1C(=O)c1ccccc1`, the inhibition of the nicotinamide effect was 0.6% (inactive). For `Cc1ccc(-n2c(-c3ccc([N+](=O)[O-])cc3)nc3ccccc3c2=O)cc1`, the inhibition of the nicotinamide effect was 2.14% (inactive). In the case of `COc1ccc(C(=O)CC2C(=O)N(C)C(=O)N(C)C2=O)cc1`, the inhibition of the nicotinamide effect is reported as 31% (active). In the case of `Cn1c(O)c(C=NCCCC(=O)O)c(=O)n(C)c1=O`, the inhibition of the nicotinamide effect is reported as -5.17% (inactive). In the case of `Cc1ccnc(-n2c(C)cc(/C=C3\C(=O)NC(=S)N(C)C3=O)c2C)c1`, the inhibition of the nicotinamide effect is reported as 43.7% (active). With `CCCCCn1c(=O)c(C(=O)NCc2ccccn2)c(O)c2ccccc21` the inhibition of the nicotinamide effect was 36.3% (active). In the case of `O=C(N/N=C/c1c(O)n(Cc2ccccc2)c(=O)[nH]c1=O)c1ccccc1`, the inhibition of the nicotinamide effect is reported as -4.35% (inactive). For `C=CCn1c(O)c(/C=N/N2CCOCC2)c(=O)[nH]c1=S`, the inhibition of the nicotinamide effect was -2.87% (inactive). For `CN(C)C(=O)Oc1cc(=O)n2c3c(cccc13)CCC2`, the inhibition of the nicotinamide effect was -0.91% (inactive). In the case of `CN1CCN(C(=S)SCC(=O)Nc2ccc(Cl)cc2C(=O)c2ccccc2)CC1`, the inhibition of the nicotinamide effect is reported as 2.18% (inactive).
